The source of these data is ChEMBL document CHEMBL4138066, “Synthesis and evaluation of small molecules bearing a benzyloxy substituent as novel and potent monoamine oxidase inhibitors” (Medchemcomm, 2017).

Data set [1] deals with T1, MAO-A (amine oxidase [flavin-containing] A) (Homo sapiens, UniProt P21397).
T1 sequence (P21397 whole entry): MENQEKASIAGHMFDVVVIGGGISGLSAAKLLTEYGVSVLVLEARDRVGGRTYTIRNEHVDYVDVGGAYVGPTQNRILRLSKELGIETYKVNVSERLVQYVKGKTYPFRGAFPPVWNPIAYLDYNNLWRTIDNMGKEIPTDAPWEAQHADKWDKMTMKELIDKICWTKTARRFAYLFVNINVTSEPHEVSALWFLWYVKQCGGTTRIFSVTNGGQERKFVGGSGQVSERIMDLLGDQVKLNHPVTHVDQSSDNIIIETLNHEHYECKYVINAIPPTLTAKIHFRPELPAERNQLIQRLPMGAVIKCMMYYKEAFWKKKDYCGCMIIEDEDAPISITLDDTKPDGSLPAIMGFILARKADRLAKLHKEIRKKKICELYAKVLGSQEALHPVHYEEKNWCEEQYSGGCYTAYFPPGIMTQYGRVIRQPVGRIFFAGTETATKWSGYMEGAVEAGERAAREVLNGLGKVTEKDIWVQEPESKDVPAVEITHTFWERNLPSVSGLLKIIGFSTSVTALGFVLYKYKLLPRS
The data set can be described thus: Inhibition of human MAOA at 100 uM incubated for 15 mins using p-tyramine substrate by Amplex red reagent based fluorescence assay. Particulars: human MAOA enzyme, probe p-tyramine; call rule not given here. In a few lines: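 hMAO-A was tested at a single concentration of 100 μM, with iproniazid as reference inhibitor.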

In data set [2] the target is T2, Amine oxidase [flavin-containing] B (Homo sapiens, UniProt P27338).
T2 sequence (P27338 whole entry): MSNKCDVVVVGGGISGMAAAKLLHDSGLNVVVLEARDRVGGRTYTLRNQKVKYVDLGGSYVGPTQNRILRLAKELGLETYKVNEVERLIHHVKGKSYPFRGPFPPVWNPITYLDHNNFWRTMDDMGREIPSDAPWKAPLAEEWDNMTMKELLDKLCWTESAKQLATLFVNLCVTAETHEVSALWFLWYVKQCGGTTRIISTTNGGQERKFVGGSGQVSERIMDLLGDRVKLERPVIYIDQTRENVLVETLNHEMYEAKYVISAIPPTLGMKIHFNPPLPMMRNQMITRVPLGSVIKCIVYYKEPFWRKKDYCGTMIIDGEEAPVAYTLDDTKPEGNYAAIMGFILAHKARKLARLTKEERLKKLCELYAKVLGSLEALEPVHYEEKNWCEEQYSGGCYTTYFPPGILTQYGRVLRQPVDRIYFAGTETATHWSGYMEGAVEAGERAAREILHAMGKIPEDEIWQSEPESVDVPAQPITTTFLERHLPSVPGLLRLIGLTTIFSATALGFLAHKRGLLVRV
The data set can be described thus: Inhibition of human MAOB incubated for 15 mins using p-tyramine substrate by Amplex red reagent based fluorescence assay.

The species entered for another data set is Homo sapiens. The data set can be described thus: Selectivity index, ratio of IC50 for human MAOA to IC50 for human MAOB. In a few lines: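 Selectivity index was computed as IC50 (MAO-A)/IC50 (MAO-B), each IC50 being the mean of three experiments.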
Data set [3] has as its target T3, Amine oxidase [flavin-containing] A (Homo sapiens, UniProt P21397).
T3 sequence (P21397 whole entry): T1 sequence (P21397 whole entry)
The data set can be described thus: Inhibition of human MAOA incubated for 15 mins using p-tyramine substrate by Amplex red reagent based fluorescence assay. In a few lines: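 IC50 against hMAO-A is reported as mean ± SEM of three experiments, with iproniazid as reference.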

The target in data set [4] is T2, Amine oxidase [flavin-containing] B. The data set can be described thus: Reversible inhibition of human MAOB at 2 fold enzymatic IC50 level pre-incubated for 0 to 60 mins using p-tyramine substrate and measured after 15 mins by Amplex red reagent based fluorescence assay. The conditions noted are these: 0.25 h.
For data set [5] the target is unchanged. The data set can be described thus: Reversible inhibition of human MAOB at 2 fold enzymatic IC50 level pre-incubated for 0 mins using p-tyramine substrate and measured after 15 mins by Amplex red reagent based fluorescence assay. The conditions noted are these: 0.25 h.
The target is the same in data set [6]. The data set can be described thus: Reversible inhibition of human MAOB at 2 fold enzymatic IC50 level pre-incubated for 15 mins using p-tyramine substrate and measured after 15 mins by Amplex red reagent based fluorescence assay. Particulars: 0.25 h.
Data set [7] shares this target. The data set can be described thus: Reversible inhibition of human MAOB at 2 fold enzymatic IC50 level pre-incubated for 30 mins using p-tyramine substrate and measured after 15 mins by Amplex red reagent based fluorescence assay. The conditions noted are these: 0.25 h.
Data set [8] shares this target. The data set can be described thus: Reversible inhibition of human MAOB at 2 fold enzymatic IC50 level pre-incubated for 60 mins using p-tyramine substrate and measured after 15 mins by Amplex red reagent based fluorescence assay. The conditions noted are these: 0.25 h.
For a further data set, the system named is SH-SY5Y. The data set can be described thus: Cytotoxicity in human SH-SY5Y cells assessed as reduction in cell viability at 3 to 50 uM incubated for 48 hrs by MTT assay. The class given is cell-based. In a few lines:
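SH-SY5Y cells were exposed to various concentrations of test compound for 48 h, then viability was read by MTT assay. Results are expressed as percentage of control cells, mean ± SD of three independent experiments.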

Data set [9] addresses T2, Amine oxidase [flavin-containing] B. The data set can be described thus: Competitive inhibition of human MAOB at 0.095 to 0.38 uM using 50 to 500 uM p-tyramine substrate by Amplex red reagent dependent fluorescence assay based Lineweaver-Burk plot analysis. In a few lines:
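Kinetics were run as Michaelis-Menten experiments. Rates were measured at five p-tyramine concentrations (50-500 μM), with four inhibitor concentrations (0, 0.095, 0.19 and 0.38 μM). Inhibition type was assigned from overlaid double-reciprocal Lineweaver-Burk plots.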

A value given as a limit tells only on which side of the number the result lay.

Consider `COc1cccc(OCc2ccc(F)cc2)c1`, for which the inhibition – broadly, the relative decrease from the control value, in per cent – at 0.25 h, 100 µM in [1] amounted to 22%. Moreover, 15.6 µM corresponded to half-maximal inhibition in data set [2] (IC50). Besides, the Ratio IC50 in the data set listed under Homo sapiens is above 6.4.
As for `Brc1cccc(OCc2ccccc2)c1`, the inhibition at 0.25 h, 100 µM in data set [1] came out at 23%. Besides, the IC50 (commonly the midpoint of a concentration-inhibition curve) in data set [2] was found to be 2.73 µM. Besides, in the data set filed under Homo sapiens, the Ratio IC50 was above 36.6.
For `Cc1ccc(COc2cccc(Br)c2)cc1` the same measures were 24%, 1.53 µM and above 65.4.
For `COc1cccc(OCc2ccc(C)cc2)c1` the same measures were 26%, 14.6 µM and above 6.8.
For `COc1cccc(OCc2cccc(C)c2)c1` the same measures were 23%, 10.9 µM and above 9.2.
`COc1cccc(OCc2cccc(F)c2)c1` returned an inhibition at 0.25 h, 100 µM in data set [1] of 19%. Moreover, the IC50 in [2] worked out at 12.3 µM. Further, the Ratio IC50 in the data set filed under Homo sapiens was above 8.1.
For `Cc1cccc(COc2cccc(Br)c2)c1` the same measures were 43%, 1.98 µM and above 50.5.
In data set [1], `Fc1cccc(COc2cccc(Br)c2)c1` showed an inhibition at 0.25 h, 100 µM of 37%. In data set [2], this compound yielded an IC50 of 1.06 µM. Moreover, in the data set listed under Homo sapiens, the Ratio IC50 is above 94.3.
For `COc1cccc(OCc2ccccc2)c1` the same measures were 25%, 15.8 µM and above 6.3.
In the case of `O=Cc1cccc(OCc2ccccc2)c1`, the IC50 stood at 45.6 µM in data set [3] and 1.96 µM in data set [2]. The Ratio IC50 in the data set listed under Homo sapiens is 23.3.
For `Cc1cccc(COc2cccc(C=O)c2)c1`, the values for the IC50 in data set [3] and in [2] were 51.6 µM and 2.91 µM, respectively. The Ratio IC50 in the data set filed under Homo sapiens amounted to 17.7.
For `O=Cc1cccc(OCc2cccc(F)c2)c1` the same measures were 64.2 µM, 1.21 µM and 53.1.
On to `O=Cc1cccc(OCc2ccc(Br)cc2)c1`, for which the IC50 in data set [3] came to 27.9 µM; in [2] it was 0.19 µM. Further, the “inhibition (INH)” value in data set [4] was “Active”; in data set [5], 46.4%; in data set [6], 45.8%; in data set [7], 49.9%; in data set [8], 49.5%. The Activity entry with SH-SY5Y is “Non-Toxic”.
For `O=Cc1cccc(OCc2cccc(Br)c2)c1`, the 50% inhibitory concentration (IC50) in [3] is 28.2 µM; in data set [2] it was 0.53 µM. Also, the Ratio IC50 in the data set listed under Homo sapiens worked out at 53.2.
As to `Brc1cccc(COc2cccc(Br)c2)c1`, the inhibition at 0.25 h, 100 µM in data set [1] is 27%. The compound also returned an IC50 in [2] of 0.76 µM. Besides, the Ratio IC50 in the data set filed under Homo sapiens was above 132.
As for `COc1cccc(OCc2cccc(Br)c2)c1`, the inhibition at 0.25 h, 100 µM in data set [1] was 22%. In addition, it took 19.3 µM to reach half-maximal inhibition in [2] (IC50). Also, the Ratio IC50 in the data set listed under Homo sapiens is above 5.2.
`Fc1ccc(COc2cccc(Br)c2)cc1` gave an inhibition at 0.25 h, 100 µM in data set [1] of 31%. The same compound had an IC50 in [2] of 0.58 µM. For the same compound, the Ratio IC50 in the data set listed under Homo sapiens was above 172.
Turning to `Cc1ccc(COc2cccc(C=O)c2)cc1`, the half-inhibitory concentration (IC50) in data set [3] amounted to 64.8 µM; in [2], 2.53 µM. For the same compound, in the data set filed under Homo sapiens, the Ratio IC50 came out at 25.6.
In data set [1], `COc1cccc(OCc2ccc(Br)cc2)c1` showed an inhibition at 0.25 h, 100 µM of 25%. The IC50 in data set [2] was 8.63 µM. Also, in the data set listed under Homo sapiens, the Ratio IC50 was above 11.6.
With `Brc1ccc(COc2cccc(Br)c2)cc1`, the inhibition at 0.25 h, 100 µM in data set [1] amounted to 30%. The compound also came in with an IC50 in data set [2] of 0.35 µM. In addition, the “inhibition (INH)” value in data set [4] is on record as “Active”; in [5] it was 44.8%; in [6], 44.9%; in data set [7], 48.6%; in data set [8], 49.2%; in data set [9] it was “Active”. Also, the Activity entry with SH-SY5Y was “Non-Toxic”.
Regarding `O=Cc1cccc(OCc2ccc(F)cc2)c1`, the IC50 in data set [3] came out at 42.5 µM; in [2] it was 0.93 µM. The Ratio IC50 in the data set listed under Homo sapiens was 45.7.
